Reference: ChEMBL document CHEMBL1149879, “Ten-membered lactones from Phomopsis sp., an endophytic fungus of Azadirachta indica” (2008)
≈ marks a conversion by molar mass, not a printed value.

Each molecule was assayed on Fusarium verticillioides (assay: Antifungal activity against Fusarium moniliforme YM3067 after 72 hrs by disk diffusion method).
Format: functional
Method in brief: (§1)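 Paper-disk diffusion. Fungi grown on PDA at 28 °C; spores mixed into melted PDA at 1 × 10^6 spores/mL and poured into plates. Compounds in 50% aqueous DMSO, serially double diluted from 500 to 15.63 µg/mL, loaded onto sterile 6 mm paper disks. Dried disks placed on agar, incubated 28 °C for 72 h, inhibition zones then measured.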

Row | Molecule | MIC [µg/mL]
1 | C[C@@H]1C[C@@H](O)[C@@H](O)/C=C/C=C\C(=O)O1 | > 500
2 | CC(=O)O[C@@H]1C[C@@H](C)OC(=O)CC[C@H](O)CC1=O | > 500
3 | CC(=O)O[C@H]1/C=C/[C@@H]2O[C@@H]2C(=O)O[C@H](C)C[C@H]1O [7ALPHA-ACETOXYMULTIPLOLIDE A] | > 500
4 | CC(=O)O[C@@H]1C[C@@H](C)OC(=O)[C@H]2O[C@H]2/C=C/[C@@H]1O [8ALPHA-ACETOXYMULTIPLOLIDE A] | 500 (≈ 1950 µM)
5 | C[C@@H]1C[C@@H](O)[C@@H](O)/C=C/[C@@H]2O[C@@H]2C(=O)O1 [MULTIPLOLIDE A] | > 500
6 | NYSTATIN | 62.5

What follows are molecules tested on Talaromyces islandicus (assay: Antifungal activity against Penicillium islandicum YM3104 after 72 hrs by disk diffusion method).
Format: functional
Method in brief: as §1

Row | Molecule | MIC [µg/mL]
7 | C[C@@H]1C[C@@H](O)[C@@H](O)/C=C/C=C\C(=O)O1 | > 500
8 | CC(=O)O[C@@H]1C[C@@H](C)OC(=O)CC[C@H](O)CC1=O | 250 (≈ 968 µM)
9 | CC(=O)O[C@H]1/C=C/[C@@H]2O[C@@H]2C(=O)O[C@H](C)C[C@H]1O [7ALPHA-ACETOXYMULTIPLOLIDE A] | > 500
10 | CC(=O)O[C@@H]1C[C@@H](C)OC(=O)[C@H]2O[C@H]2/C=C/[C@@H]1O [8ALPHA-ACETOXYMULTIPLOLIDE A] | 250 (≈ 976 µM)
11 | C[C@@H]1C[C@@H](O)[C@@H](O)/C=C/[C@@H]2O[C@@H]2C(=O)O1 [MULTIPLOLIDE A] | 250 (≈ 1170 µM)
12 | NYSTATIN | 15.6

The molecules below were run on Aspergillus niger (assay: Antifungal activity against Aspergillus niger YM3029 after 72 hrs by disk diffusion method).
Format: functional
Method in brief: as §1

Row | Molecule | MIC [µg/mL]
13 | C[C@@H]1C[C@@H](O)[C@@H](O)/C=C/C=C\C(=O)O1 | 125 (≈ 631 µM)
14 | CC(=O)O[C@@H]1C[C@@H](C)OC(=O)CC[C@H](O)CC1=O | 125 (≈ 484 µM)
15 | CC(=O)O[C@H]1/C=C/[C@@H]2O[C@@H]2C(=O)O[C@H](C)C[C@H]1O [7ALPHA-ACETOXYMULTIPLOLIDE A] | 125 (≈ 488 µM)
16 | CC(=O)O[C@@H]1C[C@@H](C)OC(=O)[C@H]2O[C@H]2/C=C/[C@@H]1O [8ALPHA-ACETOXYMULTIPLOLIDE A] | 125 (≈ 488 µM)
17 | C[C@@H]1C[C@@H](O)[C@@H](O)/C=C/[C@@H]2O[C@@H]2C(=O)O1 [MULTIPLOLIDE A] | 250 (≈ 1170 µM)
18 | NYSTATIN | 15.6

These molecules were tested on Botrytis cinerea (assay: Antifungal activity against Botrytis cinerea YM3061 after 72 hrs by disk diffusion method).
Format: functional
Method in brief: as §1

Row | Molecule | MIC [µg/mL]
19 | C[C@@H]1C[C@@H](O)[C@@H](O)/C=C/C=C\C(=O)O1 | 500 (≈ 2520 µM)
20 | CC(=O)O[C@@H]1C[C@@H](C)OC(=O)CC[C@H](O)CC1=O | 250 (≈ 968 µM)
21 | CC(=O)O[C@H]1/C=C/[C@@H]2O[C@@H]2C(=O)O[C@H](C)C[C@H]1O [7ALPHA-ACETOXYMULTIPLOLIDE A] | > 500
22 | CC(=O)O[C@@H]1C[C@@H](C)OC(=O)[C@H]2O[C@H]2/C=C/[C@@H]1O [8ALPHA-ACETOXYMULTIPLOLIDE A] | 62.5 (≈ 244 µM)
23 | C[C@@H]1C[C@@H](O)[C@@H](O)/C=C/[C@@H]2O[C@@H]2C(=O)O1 [MULTIPLOLIDE A] | > 500
24 | NYSTATIN | 31.2

These molecules were tested on Fusarium avenaceum (assay: Antifungal activity against Fusarium avenaceum YM3065 after 72 hrs by disk diffusion method).
Format: functional
Method in brief: as §1

Row | Molecule | MIC [µg/mL]
25 | C[C@@H]1C[C@@H](O)[C@@H](O)/C=C/C=C\C(=O)O1 | > 500
26 | CC(=O)O[C@@H]1C[C@@H](C)OC(=O)CC[C@H](O)CC1=O | > 500
27 | CC(=O)O[C@H]1/C=C/[C@@H]2O[C@@H]2C(=O)O[C@H](C)C[C@H]1O [7ALPHA-ACETOXYMULTIPLOLIDE A] | > 500
28 | CC(=O)O[C@@H]1C[C@@H](C)OC(=O)[C@H]2O[C@H]2/C=C/[C@@H]1O [8ALPHA-ACETOXYMULTIPLOLIDE A] | > 500
29 | C[C@@H]1C[C@@H](O)[C@@H](O)/C=C/[C@@H]2O[C@@H]2C(=O)O1 [MULTIPLOLIDE A] | > 500
30 | NYSTATIN | 62.5

The molecules below were run on Ophiostoma minus (assay: Antifungal activity against Ophiostoma minus YM3429 after 72 hrs by disk diffusion method).
Format: functional
Method in brief: as §1

Row | Molecule | MIC [µg/mL]
31 | C[C@@H]1C[C@@H](O)[C@@H](O)/C=C/C=C\C(=O)O1 | > 500
32 | CC(=O)O[C@@H]1C[C@@H](C)OC(=O)CC[C@H](O)CC1=O | > 500
33 | CC(=O)O[C@H]1/C=C/[C@@H]2O[C@@H]2C(=O)O[C@H](C)C[C@H]1O [7ALPHA-ACETOXYMULTIPLOLIDE A] | > 500
34 | CC(=O)O[C@@H]1C[C@@H](C)OC(=O)[C@H]2O[C@H]2/C=C/[C@@H]1O [8ALPHA-ACETOXYMULTIPLOLIDE A] | 31.2 (≈ 122 µM)
35 | C[C@@H]1C[C@@H](O)[C@@H](O)/C=C/[C@@H]2O[C@@H]2C(=O)O1 [MULTIPLOLIDE A] | > 500
36 | NYSTATIN | 31.2

What follows are molecules tested on Bipolaris maydis (assay: Antifungal activity against Helminthosporium maydis YM3076 after 72 hrs by disk diffusion method).
Format: functional
Method in brief: as §1

Row | Molecule | MIC [µg/mL]
37 | C[C@@H]1C[C@@H](O)[C@@H](O)/C=C/C=C\C(=O)O1 | 500 (≈ 2520 µM)
38 | CC(=O)O[C@@H]1C[C@@H](C)OC(=O)CC[C@H](O)CC1=O | 500 (≈ 1940 µM)
39 | CC(=O)O[C@H]1/C=C/[C@@H]2O[C@@H]2C(=O)O[C@H](C)C[C@H]1O [7ALPHA-ACETOXYMULTIPLOLIDE A] | > 500
40 | CC(=O)O[C@@H]1C[C@@H](C)OC(=O)[C@H]2O[C@H]2/C=C/[C@@H]1O [8ALPHA-ACETOXYMULTIPLOLIDE A] | 500 (≈ 1950 µM)
41 | C[C@@H]1C[C@@H](O)[C@@H](O)/C=C/[C@@H]2O[C@@H]2C(=O)O1 [MULTIPLOLIDE A] | 500 (≈ 2330 µM)
42 | NYSTATIN | 31.2
